Data set [1] concerns PC-3. The experiment in a line: Antiproliferative activity against human PC3 cells measured after 48 hrs by sulforhodamine-B assay. The following applies: PC-3, 48 h. Type of data set: functional, cell-based.
Data set [2] can be described thus: Inhibition of HDAC activity in human HeLa cell nuclear extract using fluorometric substrate measured after 30 mins by fluorescence assay. The format is cell-based.
In a further data set the target is T1, Histone deacetylase 7 (Homo sapiens, UniProt Q8WUI4).
T1 sequence (Q8WUI4 whole entry): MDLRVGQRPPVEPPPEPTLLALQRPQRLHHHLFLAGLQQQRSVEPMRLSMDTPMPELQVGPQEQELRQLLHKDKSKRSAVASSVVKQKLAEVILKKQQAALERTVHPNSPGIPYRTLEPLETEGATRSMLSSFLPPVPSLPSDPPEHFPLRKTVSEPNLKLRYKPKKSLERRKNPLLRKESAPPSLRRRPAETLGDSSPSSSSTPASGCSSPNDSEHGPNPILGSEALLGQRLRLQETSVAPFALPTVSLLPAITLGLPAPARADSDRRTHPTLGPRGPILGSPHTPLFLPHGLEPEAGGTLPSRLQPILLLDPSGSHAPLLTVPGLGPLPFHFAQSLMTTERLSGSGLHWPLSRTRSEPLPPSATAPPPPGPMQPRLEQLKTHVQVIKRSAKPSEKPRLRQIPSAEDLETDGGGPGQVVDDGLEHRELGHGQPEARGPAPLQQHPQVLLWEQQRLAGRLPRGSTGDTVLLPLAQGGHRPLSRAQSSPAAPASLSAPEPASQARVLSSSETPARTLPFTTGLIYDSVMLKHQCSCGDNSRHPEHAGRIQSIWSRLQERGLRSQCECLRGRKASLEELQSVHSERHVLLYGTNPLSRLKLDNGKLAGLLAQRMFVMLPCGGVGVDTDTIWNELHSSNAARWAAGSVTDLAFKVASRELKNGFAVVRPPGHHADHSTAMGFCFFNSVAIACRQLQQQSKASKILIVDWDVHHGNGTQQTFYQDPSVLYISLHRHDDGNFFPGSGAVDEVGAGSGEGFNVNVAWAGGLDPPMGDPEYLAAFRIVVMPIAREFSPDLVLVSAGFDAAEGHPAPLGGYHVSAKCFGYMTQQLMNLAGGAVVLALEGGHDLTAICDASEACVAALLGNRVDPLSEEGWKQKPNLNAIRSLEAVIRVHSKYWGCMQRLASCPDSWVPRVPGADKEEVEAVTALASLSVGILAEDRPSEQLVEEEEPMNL
Description: Inhibition of recombinant human HDAC7 using fluorogenic substrate by fluorescence assay.

The target of a further data set is T2, Histone deacetylase 8 (Homo sapiens, UniProt Q9BY41).
T2 sequence (Q9BY41 whole entry): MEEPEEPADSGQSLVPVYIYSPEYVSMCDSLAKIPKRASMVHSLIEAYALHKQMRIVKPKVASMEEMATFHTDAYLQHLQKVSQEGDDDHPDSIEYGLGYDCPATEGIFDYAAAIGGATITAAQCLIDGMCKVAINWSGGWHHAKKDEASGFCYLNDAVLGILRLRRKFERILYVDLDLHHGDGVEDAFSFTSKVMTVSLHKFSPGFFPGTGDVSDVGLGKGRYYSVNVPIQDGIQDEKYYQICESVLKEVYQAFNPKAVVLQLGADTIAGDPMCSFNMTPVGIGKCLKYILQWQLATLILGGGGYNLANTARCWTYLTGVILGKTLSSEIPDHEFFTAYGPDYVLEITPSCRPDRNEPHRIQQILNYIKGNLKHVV
Description: Inhibition of recombinant human HDAC8 using fluorogenic substrate by fluorescence assay.

For another data set, the target named is Histone deacetylase 9 (Homo sapiens, UniProt Q9UKV0). Description: Inhibition of recombinant human HDAC9 using fluorogenic substrate by fluorescence assay.
Histone deacetylase 9, sequence (Q9UKV0 whole entry): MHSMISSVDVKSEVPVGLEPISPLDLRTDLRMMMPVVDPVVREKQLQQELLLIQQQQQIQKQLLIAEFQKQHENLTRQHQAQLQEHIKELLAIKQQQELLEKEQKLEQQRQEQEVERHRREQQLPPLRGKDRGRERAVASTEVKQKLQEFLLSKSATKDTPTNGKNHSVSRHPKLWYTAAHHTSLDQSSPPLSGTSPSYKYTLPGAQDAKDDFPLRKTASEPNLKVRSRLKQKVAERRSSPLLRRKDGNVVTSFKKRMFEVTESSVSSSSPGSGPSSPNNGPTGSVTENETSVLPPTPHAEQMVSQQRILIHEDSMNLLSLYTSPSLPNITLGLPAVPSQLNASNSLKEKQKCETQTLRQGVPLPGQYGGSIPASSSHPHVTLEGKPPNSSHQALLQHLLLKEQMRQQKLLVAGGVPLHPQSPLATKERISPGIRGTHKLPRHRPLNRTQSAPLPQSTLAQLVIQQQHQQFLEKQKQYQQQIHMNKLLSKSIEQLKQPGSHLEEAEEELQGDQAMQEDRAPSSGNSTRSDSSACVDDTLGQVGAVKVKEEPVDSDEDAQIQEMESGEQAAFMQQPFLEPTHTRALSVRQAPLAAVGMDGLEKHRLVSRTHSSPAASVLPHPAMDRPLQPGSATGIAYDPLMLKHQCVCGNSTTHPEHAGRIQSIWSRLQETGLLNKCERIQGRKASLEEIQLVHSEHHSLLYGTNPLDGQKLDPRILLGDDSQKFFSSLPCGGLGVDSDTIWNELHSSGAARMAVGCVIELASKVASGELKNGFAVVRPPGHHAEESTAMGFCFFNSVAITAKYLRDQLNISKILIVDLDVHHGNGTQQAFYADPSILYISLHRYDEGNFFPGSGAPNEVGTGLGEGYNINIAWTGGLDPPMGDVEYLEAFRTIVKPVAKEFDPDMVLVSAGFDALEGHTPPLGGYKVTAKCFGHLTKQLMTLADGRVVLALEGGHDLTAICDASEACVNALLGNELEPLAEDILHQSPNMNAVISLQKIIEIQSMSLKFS
For data set [3], the species on record is Homo sapiens. The experiment in a line: Inhibition of HDAC in human PC3 cells assessed as increase in alpha-tubulin acetylation at 0.01 to 10 uM by Western blot analysis. The format is cell-based. In a few lines: (§1)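 PC3 prostate cancer cells treated, then lysed in 20 mM Tris-HCl pH 7.5 with 150 mM NaCl, EDTA/EGTA, phosphatase and protease inhibitors, 0.1% Triton X-100. Lysates spun 13,000 rpm for 30 min, then immunoblotted for acetylated α-tubulin and acetylated histone H3.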
(In general: In western blotting, separated proteins are transferred to a membrane and probed.)

Data set [4] is filed under the species Sus scrofa. The experiment in a line: Inhibition of purified porcine tubulin polymerization at 1 to 10 uM measured every 1 min for 30 mins.
For a further data set, the system named is HCT-116. Description: Antiproliferative activity against human HCT116 cells measured after 48 hrs by sulforhodamine-B assay. The format is functional, cell-based. The following applies: HCT-116, 48 h. (In general: The SRB assay estimates cell density from bound dye.)
For data set [5], the system named is PC-3. The experiment in a line: Antitumor activity against human PC3 cells xenografted in athymic nude mouse assessed as tumor growth inhibition at 100 mg/kg, po qd administered daily measured twice per week relative to control. The format is functional. The following applies: PC-3, po, read-out: TGI. In a few lines: (§2)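 Male athymic nude mice (5–6 wk) given 1 × 10⁷ PC3 cells s.c.; randomized by tumor size at ~150–350 mm³. Oral dosing daily, vehicle 5% DMSO + 5% Cremophor in D5W. Caliper volumes twice weekly, (length × width²)/2; %TGI = {1-[(Tt/T0)/(Ct/C0)]/1-[C0/Ct]}*100 against vehicle controls.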
(Xenograft models place foreign cells or tissue in a host animal.)

Data set [6] deals with RPMI-8226. The experiment in a line: Antitumor activity against human RPMI8226 cells xenografted in ip dosed athymic nude mouse assessed as tumor growth inhibition administered once daily measured twice per week. The format is functional, organism-based. In a few lines: (§3)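 Male athymic nude mice (5–6 wk) implanted s.c. with 1 × 10⁷ RPMI-8226 myeloma cells; randomized by tumor size at ~150–350 mm³. Daily i.p. injection, vehicle 5% DMSO + 5% Cremophor in D5W. Tumor volume by calipers twice weekly as (length × width²)/2; %TGI derived from treated vs control volume ratios at time t and time 0.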

The test system of data set [7] is RPMI-8226. The experiment in a line: Antitumor activity against human RPMI8226 cells xenografted in athymic nude mouse assessed as tumor growth inhibition at 100 mg/kg, ip qd measured twice per week relative to control. Type of data set: functional. The following applies: RPMI-8226, ip, read-out: TGI. In a few lines:
as §3

Data set [8] has as its system PC-3. The experiment in a line: Antitumor activity against human PC3 cells xenografted in athymic nude mouse assessed as tumor growth inhibition at 200 mg/kg, po qd administered daily measured twice per week relative to control. Type of data set: functional. The following applies: PC-3, po, read-out: TGI. In outline:
as §2

For data set [9], the system named is Mus musculus. Description: Toxicity in human PC3 cells xenografted in athymic nude mouse assessed as body weight loss at 100 to 200 mg/kg, po qd administered daily measured daily during first week followed by twice per week. The format is organism-based. The following applies: in vivo. In a few lines: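 PC3 xenograft nude mice (male, 5–6 wk) given daily oral drug in 5% DMSO + 5% Cremophor in D5W. Body weight recorded daily in week one, then twice weekly, compared with vehicle group.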

For data set [10], the species on record is Homo sapiens. The experiment in a line: Inhibition of HDAC in human PC3 cells assessed as increase in histone-H3 acetylation by Western blot analysis. Type of data set: cell-based. In a few lines:
as §1

Data set [11] has as its system Mus musculus. The experiment in a line: Toxicity in human RPMI8226 cells xenografted in athymic nude mouse assessed as body weight loss at 50 to 100 mg/kg, ip qd measured daily during first week followed by twice per week. The format is organism-based. The following applies: in vivo. In a few lines:
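RPMI-8226 xenograft nude mice (male, 5–6 wk) dosed i.p. daily in 5% DMSO + 5% Cremophor in D5W. Body weight measured daily for the first week, then twice weekly.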

For data set [12], the species on record is Homo sapiens. The experiment in a line: Inhibition of HDAC in human PC3 cells assessed as increase in alpha-tubulin acetylation by Western blot analysis. Type of data set: cell-based. In a few lines:
as §1

For data set [13], the species on record is Sus scrofa. The experiment in a line: Inhibition of purified porcine tubulin polymerization measured every 1 min for 30 mins.

pIC50: −log10 of the molar value. The source made the active and inactive calls. The calls are words filed in the database; no cut-off is given here.

In general, pIC50 refers to −log10 of the IC50, conventionally taken in molar units. Take `COc1ccc2c(C(=O)c3cc(OC)c(OC)c(OC)c3)cn(S(=O)(=O)c3cccc(/C=C/C(=O)NO)c3)c2c1`: the pIC50 with PC-3 [1] is 7.48; in data set [2], 6.87; at Histone deacetylase 8 it was 4.79; in the data set with HCT-116, 7.36. Besides, the IC50 result at Histone deacetylase 7 and on Histone deacetylase 9 was “Not Active” throughout. The inhibition entry in the data set filed under Homo sapiens [3] and in the data set listed under Sus scrofa [4] was “Active” throughout.

`COc1ccc2c(C(=O)c3cc(OC)c(OC)c(OC)c3)cn(Cc3ccc(C(=O)NO)cc3)c2c1`: the inhibition in vivo at 100 mg/kg in the data set on PC-3 [5] stood at 24.8%; in the data set with RPMI-8226 [7], 58.2%. Also, the pIC50 is 6.75 in the data set on PC-3 [1]; 6.21 in data set [2]; 6.41 at Histone deacetylase 8; 5.77 on Histone deacetylase 9 (read-out: IC50); 6.31 in the data set on HCT-116. In the data set with RPMI-8226 [6], the TGI entry is “Dose-dependent effect”. Also, the inhibition in vivo at 200 mg/kg in the data set with PC-3 [8] amounted to 68.5%. For the same compound, the Activity entry with Mus musculus [9] and in the data set with Mus musculus [11] was “Non-Toxic” throughout. In addition, the inhibition entry in the data set filed under Homo sapiens [10] and in the data set listed under Sus scrofa [13] was “Dose-dependent effect” throughout. Moreover, the inhibition entry in the data set filed under Sus scrofa [4] was “Active”. Besides, the alpha-tubulin acetylation increase result in the data set filed under Homo sapiens [12] is “Dose-dependent effect”.

The values above are taken from ChEMBL document CHEMBL4041521, “3-Aroylindoles display antitumor activity in vitro and in vivo: Effects of N1-substituents on biological activity” (Eur J Med Chem, 2017).
